According to ChEMBL document CHEMBL1134366, “Enantiospecific synthesis and pharmacological evaluation of a series of super-potent, conformationally restricted 5-HT(2A/2C) receptor agonists” (J Med Chem, 2001):

Legend:
[1] = molecular target: T1, 5-hydroxytryptamine receptor 2A (Rattus norvegicus, UniProt P14842); assay: Ability to stimulate phosphoinositide hydrolysis in NIH3T3 cells expressing the 5-hydroxytryptamine 2A receptor; format: cell-based
[2] = molecular target: 5-hydroxytryptamine receptor 2A (Rattus norvegicus) (UniProt P14842); assay: Percent maximal 5-HT stimulation at cloned rat 5-hydroxytryptamine 2A receptor (phosphoinositide hydrolysis study) at a conc of 100 uM
5-hydroxytryptamine receptor 2A (Rattus norvegicus), sequence (P14842 whole entry): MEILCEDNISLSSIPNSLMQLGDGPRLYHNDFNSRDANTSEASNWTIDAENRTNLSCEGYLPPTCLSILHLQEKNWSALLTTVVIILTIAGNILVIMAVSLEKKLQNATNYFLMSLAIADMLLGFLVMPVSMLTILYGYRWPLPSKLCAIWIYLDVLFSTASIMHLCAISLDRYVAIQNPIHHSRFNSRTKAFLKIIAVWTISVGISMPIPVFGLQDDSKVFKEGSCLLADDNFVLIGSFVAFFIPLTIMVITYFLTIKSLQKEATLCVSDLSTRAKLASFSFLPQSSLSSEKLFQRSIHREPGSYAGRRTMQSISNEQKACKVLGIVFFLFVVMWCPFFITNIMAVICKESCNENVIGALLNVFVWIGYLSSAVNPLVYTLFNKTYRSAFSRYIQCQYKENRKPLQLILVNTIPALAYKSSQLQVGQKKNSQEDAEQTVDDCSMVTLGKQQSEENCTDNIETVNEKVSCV

[3] = molecular target: T1, 5-hydroxytryptamine receptor 2A; assay: Binding affinity at cloned rat 5-hydroxytryptamine 2A receptor using [3H]DOB as radioligand
Procedure, shortened: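 Competition binding using harvested, frozen NIH-3T3 cells stably expressing rat 5-HT2A, serum-starved 5 h before harvest. Incubated 60 min at 25 °C, then rapid filtration onto GF/B filters pre-soaked in 0.3% polyethylenimine, and scintillation counting. Nonspecific binding defined with 10 µM cinanserin in the saturation assays.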

[4] = molecular target: T2, 5-hydroxytryptamine receptor 2C (Rattus norvegicus, UniProt P08909); assay: Binding affinity at cloned rat 5-hydroxytryptamine 2C receptor using [3H]DOI as radioligand
T2 sequence (P08909 whole entry): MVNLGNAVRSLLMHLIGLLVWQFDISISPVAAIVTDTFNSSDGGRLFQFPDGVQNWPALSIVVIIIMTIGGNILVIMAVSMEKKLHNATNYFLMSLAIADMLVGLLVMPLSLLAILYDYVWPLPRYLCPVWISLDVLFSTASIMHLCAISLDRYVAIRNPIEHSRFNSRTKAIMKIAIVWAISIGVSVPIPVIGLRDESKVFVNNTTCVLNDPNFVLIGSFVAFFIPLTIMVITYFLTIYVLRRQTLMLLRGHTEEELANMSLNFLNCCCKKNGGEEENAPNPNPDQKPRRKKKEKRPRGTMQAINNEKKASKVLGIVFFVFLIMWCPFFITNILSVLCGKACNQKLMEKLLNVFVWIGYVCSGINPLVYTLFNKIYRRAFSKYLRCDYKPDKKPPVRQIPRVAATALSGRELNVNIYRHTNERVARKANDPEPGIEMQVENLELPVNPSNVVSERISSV
Procedure, shortened: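 Competition binding using harvested, frozen NIH-3T3 cells stably expressing rat 5-HT2C. Buffer 50 mM Tris, 0.5 mM EDTA, 10 mM MgCl2, pH 7.4. Incubated 60 min at 25 °C, then rapid filtration onto polyethylenimine-treated GF/B filters and scintillation counting. Nonspecific binding defined with 10 µM mianserin in the saturation assays.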

T1 sequence (P14842 whole entry): as the sequence (P14842 whole entry) above

| SMILES | EC50 [1] [nM] | Max stimulation [2] [%] | Ki [3] [nM] | Ki [4] [nM] |
| --- | --- | --- | --- | --- |
| C[C@@H](N)Cc1c2ccoc2c(Br)c2ccoc12 | 2.7 | 93 | 0.31 | 0.11 |
| C[C@H](N)Cc1c2c(c(Br)c3c1OCC3)OCC2 | 35 | 76 | 2.6 | 1.1 |
| C[C@@H](N)Cc1c2c(c(C(F)(F)F)c3c1OCC3)OCC2 | 28 | 69 | 0.7 | 1.9 |
| C[C@H](N)Cc1c2ccoc2c(Br)c2ccoc12 | 19 | 79 | 0.68 | 0.25 |
| COc1ccc(OC)c(C[C@@H](C)N)c1 | > 10000 | 16 | 2340 | 520 |
| C[C@H](N)Cc1c2ccoc2cc2ccoc12 | 650 | 68 | 37.9 | 6 |
| C[C@H](N)Cc1c2ccoc2c(C(F)(F)F)c2ccoc12 | 12 | 52 | 0.32 | 0.69 |
| C[C@@H](N)Cc1c2c(c(Br)c3c1OCC3)OCC2 | 8.38 | 80 | 1.2 | 0.26 |
| C[C@@H](N)Cc1c2c(cc3c1OCC3)OCC2 | 5650 | 99 | 54.4 | 8.2 |
| COc1cc(C(F)(F)F)c(OC)cc1CC(C)N (configuration not stated) | 68.4 | 86 | 2.2 | 3.78 |
| C[C@H](N)Cc1c2c(c(C(F)(F)F)c3c1OCC3)OCC2 | 30 | 60 | 2 | 1.6 |
| COc1cc(CC(C)N)c(OC)cc1Br (configuration not stated) | – | 79 | – | – |
| C[C@@H](N)Cc1c2ccoc2c(C(F)(F)F)c2ccoc12 | 3.8 | 60 | 0.29 | 0.4 |
| C[C@@H](N)Cc1c2ccoc2cc2ccoc12 | 590 | 76 | 1.5 | 0.79 |
| C[C@H](N)Cc1c2c(cc3c1OCC3)OCC2 | 2360 | 62 | 227 | 119 |
